# Data as given in ChEMBL document CHEMBL2417549, “Identification of 2,3-dihydro-1H-pyrrolo[3,4-c]pyridine-derived ureas as potent inhibitors of human nicotinamide phosphoribosyltransferase (NAMPT)” (Bioorg Med Chem Lett, 2013).
# Tests used:
# [1] = Apparent permeability across apical to basolateral side in MDCK cells at 10 uM by LC-MS/MS analysis; assay type: ADME, cell-based, Canis lupus familiaris; settings: dog
# Procedure, shortened: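 Apparent permeability, Papp A-B, measured across MDCK cell monolayers. Mean of at least two runs.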
# [2] = Cmax in NCR nude mouse at 5 mg/kg, po; assay type: ADME, organism-based; set-up: dose 5 mg/kg, route oral; settings: in vivo
# Procedure, shortened: (§1)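 Female NCR nude mice given a single 5 mg/kg IV or oral dose as a solution in 35:10:15:40 PEG400:EtOH:PG:H2O. Plasma concentration-time profiles were used to derive Cmax, Tmax, Vss, CL, half-life and bioavailability.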
# [3] = Tmax in NCR nude mouse at 5 mg/kg, po; assay type: ADME, organism-based; set-up: dose 5 mg/kg, route oral; settings: in vivo; procedure, shortened: as §1
# [4] = Volume of distribution at steady state in NCR nude mouse at 5 mg/kg, iv; assay type: ADME, organism-based; set-up: dose 5 mg/kg, route intravenous; settings: in vivo, read-out: Vdss; procedure, shortened: as §1
# [5] = Oral bioavailability in NCR nude mouse at 5 mg/kg; assay type: ADME, organism-based; settings: in vivo; procedure, shortened: as §1
Structure (SMILES),Papp A→B at 10 µM [1],further results
O=C(NCc1ccc(S(=O)(=O)c2ccccc2)cc1)N1Cc2ccncc2C1,8.3 ×10⁻⁶ cm/s,
O=C(NCc1ccc(S(=O)(=O)C2CCN(C3CCOCC3)CC2)cc1)N1Cc2ccncc2C1,0.1 ×10⁻⁶ cm/s,
O=C(NCc1ccc(S(=O)(=O)C2CCN(C3COC3)CC2)cc1)N1Cc2ccncc2C1,0.1 ×10⁻⁶ cm/s,
CC(C)n1cc(S(=O)(=O)c2ccc(CNC(=O)N3Cc4ccncc4C3)cc2)cn1,4.1 ×10⁻⁶ cm/s,

# Further lines, with some results ahead:
Papp A→B at 10 µM [1],Structure (SMILES),further results
0.5 ×10⁻⁶ cm/s,Nc1ccc(S(=O)(=O)c2ccc(CNC(=O)N3Cc4ccncc4C3)cc2)cn1,
2.5 ×10⁻⁶ cm/s,Cc1ccc(S(=O)(=O)c2ccc(CNC(=O)N3Cc4ccncc4C3)cc2)cn1,Cmax [2]: 330 nM; Tmax [3]: 15 min; Vd [4]: 2.04 L/kg; bioavailability [5]: 20.3%
